Assay results: ChEMBL document CHEMBL5154772, “Biological Investigation of a Water-Soluble Isoginkgetin-Phosphate Analogue, Targeting the Spliceosome with In Vivo Antitumor Activity” (J Med Chem, 2022)
The source made the active and inactive calls. The calls are words filed in the database; no cut-off is given here.

Key:
Assay type in all cases: functional, cell-based
MCA-205 = experiment: Induction of B3Z T-cell activation cocultured with mouse MCA-205 cells expressing SL8 epitope assessed as increase in intron-derived SL8 antigen presentation at 2 to 10 uM measured after 18 hrs; details: dose 2-10 µM
How it was run: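 MCA205 cells transfected with YFP-Globin-SL8-intron plasmid (pCDNA3 empty-vector control). 24 h later, treated 18 h. Washed, then 5x10^4 cells co-cultured with 1x10^5 SL8/H-2Kb-specific B3Z CD8+ T-cell hybridoma for 18 h at 37 °C. Cells lysed, β-galactosidase read with 40 µM MUG substrate over 3 h at room temperature. Normalised to unspecific B3Z activation. At least three biological replicates, Student's t-test.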

U2OS [1] = experiment: Antitumor immunity against human U2OS cells assessed as decrease in ATP by measuring reduction in quinacrine green fluorescence intensity at 3 uM pretreated for 24 hrs by live fluorescence microscopic analysis
U2OS [2] = experiment: Antitumor immunity against human U2OS cells expressing HMGBI-GFP fusion protein assessed as accumulation HMGBI-GFP fusion protein at 3 uM measured upto 24 hrs by live cell microscopic analysis
U2OS [3] = experiment: Antitumor immunity against human U2OS cells expressing CALR-GFP fusion protein assessed as accumulation CALR-GFP fusion protein at 3 uM measured upto 24 hrs by live cell microscopic analysis

Row | Compound | Activity (MCA-205) | Activity (U2OS [1]) | Activity (U2OS [2]) | Activity (U2OS [3])
1 | COc1cc(-c2ccc(=O)[nH]n2)ccc1OC(F)F | Active | – | – | –
2 | O=C1c2c(O)ccc(O)c2C(=O)c2c(NCCNCCO)ccc(NCCNCCO)c21 | – | Active | Active | Active
